For series [1], the system named is Mus musculus. Nature of the series: Number of survivors on 60th day at dose 75 mg/kg/day in 7 mice implanted with P388 leukemia cell line for 1,8,15 scheduled days in Exp-1; 6/10. It counts as functional.
In series [2] the test system is Mus musculus. Nature of the series: Number of survivors on 30th day at dose 60 mg/kg/day in 10 mice implanted with P388 leukemia cell line 1,5,9 scheduled days; 9/9. Type of series: functional.
Series [3] has as its system Mus musculus. Nature of the series: Percent increase in life span at dose 65 mg/kg/day in 10 mice implanted with P388 leukemia cell line for 1st schedule day. Type of series: functional.
Series [4] deals with Mus musculus. Nature of the series: Number of survivors of DBA2 mice on 30th day after inoculation with L1210 leukemia cell line intravenously at a dose of 55 mg/kg/day; 0/10. Conditions: route intravenous. It counts as functional.
Series [5] concerns Mus musculus. Nature of the series: Number of survivors on 60th day at dose 58 mg/kg/day in 10 mice implanted with P388 leukemia cell line; 0/10. Type of series: functional.
Series [6] relates to Mus musculus. Nature of the series: Number of survivors on 30th day at dose 58 mg/kg/day in 10 mice implanted with P388 leukemia cell line;2/10. It counts as functional.
A short description of series [7]: Acute iv toxicity against CD1 strain of 40 mice after 4 doses of injection. Conditions: CD1, mouse, in vivo. It counts as organism-based. Summed up: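 Acute toxicity in Swiss, CD1 or NMRI mice. Drugs given iv as sulfate salts. LD50 taken at day 14 from several dose levels, with 40–[…] mice per drug and strain.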
For series [8], the system named is Mus musculus. Nature of the series: Percent increase in life span of DBA2 mice after inoculation with L1210 leukemia intravenously at a dose of 45 mg/kg per day. Type of series: functional. The note with it: route intravenous. An outline of the steps: (§1)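 Female DBA2 mice inoculated iv on day 0 with 10^4 L1210 cells; drugs given iv as sulfate salts in physiological saline, mostly once on day 1. %ILS from all deaths and survivors as (T/C × 100) − 100; survivors scored on days 30 and 60.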

Series [9] concerns Mus musculus. Nature of the series: Number of survivors on 60th day at dose 55 mg/kg/day in 10 mice implanted with P388 leukemia cell line; 1/10. Type of series: functional.
Series [10] deals with Mus musculus. Nature of the series: Percent increase in life span of DBA2 mice after inoculation with L1210 leukemia intravenously at a dose of 8 mg/kg per day. It counts as functional. The note with it: route intravenous. Summed up: as §1
The subject of series [11] is Mus musculus. Nature of the series: Number of survivors of DBA2 mice on 30th day after inoculation with L1210 leukemia cell line intravenously at a dose of 8 mg/kg/day; 0/10. It counts as functional. Conditions: route intravenous.
The test system of series [12] is Mus musculus. Nature of the series: Percent increase in life span at dose 9 mg/kg/day in 10 mice implanted with P388 leukemia cell line. Type of series: functional. Summed up: (§2)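 Female DBA2 mice inoculated iv on day 0 with 10^4 P388 cells; single iv treatment on day 1 with drug as sulfate salt in physiological saline. Survival followed; %ILS from all deaths and survivors as (T/C × 100) − 100, maximal MST 30 days; survivors counted on days 30 and 60. Most experiments confirmed three times.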

Series [13] relates to Mus musculus. Nature of the series: Number of survivors of DBA2 mice on 30th day after inoculation with L1210 leukemia cell line intravenously at a dose of 6 mg/kg/day; 0/10. It counts as functional. The note with it: route intravenous.
In series [14] the test system is Mus musculus. Nature of the series: Number of survivors of DBA2 mice on 60th day after inoculation with L1210 leukemia cell line intravenously at a dose of 9 mg/kg/day; 0/10. It counts as functional. Conditions: route intravenous. Summed up:
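Female DBA₂ mice received 10⁴ L1210 cells iv on day 0. Compounds were given iv as sulfate salts in physiological saline, as a single dose on day 1 (mg/kg per day). Groups were 10 mice. Survivors were counted on day 60. Cells were maintained by ip passage in DBA₂ mice.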

Series [15] deals with Mus musculus. Nature of the series: Number of survivors on 30th day at dose 6 mg/kg/day in 10 mice implanted with P388 leukemia cell line; 1/10. It counts as functional.
For series [16], the system named is Mus musculus. Nature of the series: Number of survivors of DBA2 mice on 60th day after inoculation with L1210 leukemia cell line intravenously at a dose of 8 mg/kg/day; 0/10. Type of series: functional. The note with it: route intravenous.
Series [17] concerns Mus musculus. Nature of the series: Percent increase in life span of DBA2 mice after inoculation with L1210 leukemia intravenously at a dose of 9 mg/kg per day. It counts as functional. Conditions: route intravenous. An outline of the steps: as §1
For series [18], the system named is Mus musculus. Nature of the series: Number of survivors on 60th day at dose 9 mg/kg/day in 10 mice implanted with P388 leukemia cell line; 0/10. It counts as functional. An outline of the steps: as §2
The test system of series [19] is Mus musculus. Nature of the series: Number of survivors of DBA2 mice on 60th day after inoculation with L1210 leukemia cell line intraperitoneally at a dose of 4 mg/kg/day; 0/10. Type of series: functional. Conditions: route intraperitoneal.
Series [20] has as its system Mus musculus. Nature of the series: Percent increase in life span of BDF1 mice after inoculation with P388 leukemia intraperitoneally at a dose of 3 mg/kg per day. The note with it: P388, ip.
Series [21] has as its system Mus musculus. Nature of the series: Number of survivors on 60th day at dose 10 mg/kg/day in 10 mice implanted with P388 leukemia cell line; 0/10. It counts as functional.
Series [22] relates to Mus musculus. Nature of the series: Number of survivors on 60th day at dose 11 mg/kg/day in 10 mice implanted with P388 leukemia cell line; 0/10. It counts as functional.
The test system of series [23] is Mus musculus. Nature of the series: Percent increase in life span at dose 4 mg/kg/day in 10 mice implanted with P388 leukemia cell line for 1st scheduled day. It counts as functional. Summed up: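 Female DBA2 mice inoculated iv on day 0 with 10^5 P388 cells; iv dosing of sulfate salts in physiological saline on day 1 only or on days 1, 8 and 15. %ILS from all deaths and survivors as (T/C × 100) − 100, maximal MST 60 days; survivors scored on day 60.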

In series [24] the test system is Mus musculus. Nature of the series: Number of survivors of DBA2 mice on 30th day after inoculation with L1210 leukemia cell line intravenously at a dose of 3 mg/kg/day; 0/10. It counts as functional. The note with it: route intravenous.
Series [25] has as its system Mus musculus. Nature of the series: Number of survivors on 30th day at dose 6 mg/kg/day in 10 mice implanted with P388 leukemia cell line; 0 /10. Type of series: functional.
In series [26] the test system is Mus musculus. Nature of the series: Number of survivors on 30th day at dose 8 mg/kg/day in 9 mice implanted with P388 leukemia cell line; 0 /9. It counts as functional.
Series [27] relates to Mus musculus. Nature of the series: Number of survivors on 60th day at dose 3 mg/kg/day in 10 mice implanted with P388 leukemia cell line; 0/10. Type of series: functional.
In series [28] the test system is Mus musculus. Nature of the series: Number of survivors on 60th day at dose 4 mg/kg/day in 10 mice implanted with P388 leukemia cell line; 0/10. Type of series: functional.
The test system of series [29] is Mus musculus. Nature of the series: Number of survivors on 30th day at dose 9 mg/kg/day in 10 mice implanted with P388 leukemia cell line; […]. It counts as functional.
The test system of series [30] is Mus musculus. Nature of the series: Percent increase in life span of DBA2 mice after inoculation with L1210 leukemia intravenously at a dose of 2.5 mg/kg per day. It counts as functional. The note with it: route intravenous. Summed up: as §1
Series [31] relates to Mus musculus. Nature of the series: Percent increase in life span at dose 2 mg/kg/day in 10 mice implanted with P388 leukemia cell line. It counts as functional. An outline of the steps: as §2
The subject of series [32] is Mus musculus. Nature of the series: Number of survivors on 60th day at dose 2 mg/kg/day in 10 mice implanted with P388 leukemia cell line; 0/10. It counts as functional.
The test system of series [33] is Mus musculus. Nature of the series: Number of survivors of DBA2 mice on 60th day after inoculation with L1210 leukemia cell line intraperitoneally at a dose of 1 mg/kg/day; 0/10. Type of series: functional. Conditions: route intraperitoneal.
The subject of series [34] is Mus musculus. Nature of the series: Number of survivors of DBA2 mice on 30th day after inoculation with L1210 leukemia cell line intraperitoneally at a dose of 2.5 mg/kg/day; 0/10. Type of series: functional. Conditions: route intraperitoneal.
Series [35] relates to Mus musculus. Nature of the series: Number of survivors on 30th day at dose 5 mg/kg/day in 10 mice implanted with P388 leukemia cell line; 0/10. Type of series: functional.

As a reminder, the LD50 is the dose expected to kill half of the subjects tested. Read a low LD50 as a more toxic substance.

For the compound `CCOC(=O)[C@H](Cc1c[nH]c2ccccc12)NC(=O)[C@@]1(O)[C@H](O)[C@]2(CC)C=CCN3CC[C@@]4(c5cc([C@@]6(C(=O)OC)C[C@H]7C[N@](CCc8c6[nH]c6ccccc86)C[C@](O)(CC)C7)c(OC)cc5N(C)[C@@]14C)[C@@H]32`, the Survivors is 6 in the series on Mus musculus [1]; 9 in the series on Mus musculus [2]; 0 with Mus musculus [4]; 0 in the series on Mus musculus [5]; 2 with Mus musculus [6]; 1 in the series with Mus musculus [9]. In the series with Mus musculus [3], the ILS at 65 mg/kg/day came out at 82%. This compound also had an LD50 in series [7] of 110 mg/kg. In addition, the ILS at 45 mg/kg/day in the series with Mus musculus [8] worked out at 92%.
With `CCOC(=O)[C@@H](NC(=O)[C@@]1(O)[C@H](O)[C@]2(CC)C=CCN3CC[C@@]4(c5cc([C@@]6(C(=O)OC)C[C@H]7C[N@](CCc8c6[nH]c6ccccc86)C[C@](O)(CC)C7)c(OC)cc5N(C)[C@@]14C)[C@@H]32)[C@@H](C)CC`, the ILS at 8 mg/kg/day in the series on Mus musculus [10] came to 49%. The Survivors in the series on Mus musculus [11] came to 0; in the series on Mus musculus [13], 0; in the series with Mus musculus [14] it was 0; with Mus musculus [15] it was 1; in the series on Mus musculus [16], 0; in the series on Mus musculus [18], 0. Further, the values for the ILS at 9 mg/kg/day with Mus musculus [12] and with Mus musculus [17] were 34% and 64%, respectively.
For the compound `CC[C@]1(O)C[C@@H]2CN(CCc3c([nH]c4ccccc34)[C@@](C(=O)OC)(c3cc4c(cc3OC)N(C)[C@H]3[C@@](O)(C(=O)OC)[C@H](OC(C)=O)[C@]5(CC)C=CCN6CC[C@]43[C@@H]65)C2)C1` [VINBLASTINE], the Survivors in the series on Mus musculus [19], in the series on Mus musculus [21], with Mus musculus [11], in the series on Mus musculus [22], in the series with Mus musculus [13] and with Mus musculus [24] was 0 in each case. Besides, the Survivors in the series with Mus musculus [25], in the series on Mus musculus [26], in the series with Mus musculus [27], in the series on Mus musculus [14], in the series with Mus musculus [28] and with Mus musculus [16] was 0 each time. Besides, the figures for the Survivors with Mus musculus [29] and in the series with Mus musculus [18] were 1 and 0, respectively. Further, the ILS at 3 mg/kg/day in the series on Mus musculus [20] came to 63%. Further, the ILS at 8 mg/kg/day with Mus musculus [10] turned out to be 57.6%. For the same compound, the ILS at 4 mg/kg/day in the series with Mus musculus [23] is 52%. The results for the ILS at 9 mg/kg/day in the series with Mus musculus [12] and in the series with Mus musculus [17] were 49.5% and -21.6%, respectively. Further, in [7], the median lethal dose (LD50) stood at 28 mg/kg.
As for `CC[C@]1(O)C[C@H]2CN(CCc3c([nH]c4ccccc34)[C@@](C(=O)OC)(c3cc4c(cc3OC)N(C=O)[C@H]3[C@@](O)(C(=O)OC)[C@H](OC(C)=O)[C@]5(CC)C=CCN6CC[C@]43[C@@H]65)C2)C1` [VINCRISTINE], the ILS at 2.5 mg/kg/day in the series with Mus musculus [30] was determined as 30%. In the series on Mus musculus [31], the ILS at 2 mg/kg/day is -46%. For the same compound, the Survivors in the series with Mus musculus [24], in the series with Mus musculus [32] and in the series with Mus musculus [33] was 0 in each case.
As to `CC[C@]1(O)C[C@@H]2CN(CCc3c([nH]c4ccccc34)[C@@](C(=O)OC)(c3cc4c(cc3OC)N(C)[C@H]3[C@@](O)(C(N)=O)[C@H](O)[C@]5(CC)C=CCN6CC[C@]43[C@@H]65)C2)C1` [VINDESINE], in the series on Mus musculus [30], the ILS at 2.5 mg/kg/day was 13.3%. Further, the Survivors in the series with Mus musculus [34], in the series on Mus musculus [35], with Mus musculus [27], with Mus musculus [32] and in the series on Mus musculus [28] was 0 throughout. Moreover, the ILS at 3 mg/kg/day with Mus musculus [20] worked out at 89%. For the same compound, the ILS at 4 mg/kg/day with Mus musculus [23] is 43%. Besides, the ILS at 2 mg/kg/day with Mus musculus [31] was found to be 27.1%.

Source of the values: ChEMBL document CHEMBL1122917, “Vinblastin-23-oyl amino acid derivatives: chemistry, physicochemical data, toxicity, and antitumor activities against P388 and L1210 leukemias” (J Med Chem, 1985).
